# High-throughput results from PubChem.
# ABCG2 inh = blocks JC-1 efflux by human ABCG2 transporter. IgMXP3 cells, flow cytometry. inhibition, % at 6.6 µM. 190,000 compounds, 0.1% hits;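 active = inhibition above 80%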;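 also: 0% = DMSO and 100% = nicardipine control wells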
# Target sequence (Q9UNQ0 whole entry, looked up): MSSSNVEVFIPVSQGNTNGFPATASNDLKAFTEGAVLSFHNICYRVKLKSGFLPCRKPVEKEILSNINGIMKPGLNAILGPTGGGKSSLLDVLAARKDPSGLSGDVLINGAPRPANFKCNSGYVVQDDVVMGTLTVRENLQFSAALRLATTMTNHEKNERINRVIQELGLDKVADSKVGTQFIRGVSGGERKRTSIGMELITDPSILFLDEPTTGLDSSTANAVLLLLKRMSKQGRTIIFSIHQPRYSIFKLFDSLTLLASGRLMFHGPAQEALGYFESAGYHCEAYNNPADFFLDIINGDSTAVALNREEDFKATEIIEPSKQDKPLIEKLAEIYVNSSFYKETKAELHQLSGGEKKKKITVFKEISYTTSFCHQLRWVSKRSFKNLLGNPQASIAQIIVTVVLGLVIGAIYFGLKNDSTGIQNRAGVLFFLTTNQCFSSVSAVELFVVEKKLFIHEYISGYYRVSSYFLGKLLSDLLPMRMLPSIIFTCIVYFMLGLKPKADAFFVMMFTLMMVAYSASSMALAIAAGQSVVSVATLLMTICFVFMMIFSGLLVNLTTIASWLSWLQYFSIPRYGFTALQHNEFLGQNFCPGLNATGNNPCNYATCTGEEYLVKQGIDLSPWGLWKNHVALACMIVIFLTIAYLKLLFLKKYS
#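 Test system: IgMXP3 (ABCG2) plus far-red-tagged CCRF-Adr (ABCB1) cells / Amount: 3 million cells/mL in well / Reagent: JC-1 transporter substrate / Timing: 10 min compound exposure, 25 °C / Signal: flow cytometry, 530 nm JC-1 signal / Read-out: percent efflux inhibition, scaled nicardipine 100% to DMSO 0% / Benchmarks: nicardipine as high control, DMSO as low control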
# Redox H2O2 prof = compounds producing H2O2 with reducing agent – biochemical, NIH compound library profiling, artefact control for MLSCN library redox annotation, primary screen | AID 878 | 200,000 compounds, 0.03% hits | activation, % at 10 µM | DTT-dependent redox cycling H2O2, phenol red/HRP absorbance; 100% = 100 µM peroxide control, 0% = buffer;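 active = activation of at least 50% relative to the plate's high and low controls in the primary single-dose screen; inactive = activation below 50%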;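 also: compound incubated with DTT at 0.8 mM final as the reducing agent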
# Measles CPE = protection of cells from measles virus; Measles virus-infected cells, CPE protection, absorbance; protection (pct of control), % at 4 µM; 140,000 compounds, 1.5% hits; in the data active = protection mostly above about 24%, no sharp cut-off; inactive = mostly below about 26%
# FLuc inhib CS = inhibits firefly luciferase, flagging false hits in luciferase inhibition screens. ATPLite firefly luciferase biochemical luminescence, 10 min. 200,000 compounds, 1.5% hits. P08659. inhibition, % at 10 µM;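 active = inhibition above about 50% when tested at 10 µM, limit read from the data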
# FLuc stim CS = affects firefly luciferase, flagging false hits in luciferase stimulation screens | P08659 | ATPlite luciferase biochemical, luminescence, 10 min; 0 = ATP-free wells, 1 = DMSO control | activation factor at 10 µM | 200,000 tested, under 10 active | AID 1027;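 active = luciferase activation factor, scaled between plate controls, of at least 2 with compound at 10 µM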
#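 Material: Luciferase/luciferin reagent mix | Doses: Test compounds dosed from 2 mM stocks in 100% DMSO | Timing: 10 min incubation after luciferase reagent addition, room temperature | Measured by: Luminescence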
# ABCB1 inh = inhibitors of human ABCB1 transporter, ABCG2 counter-screen | inhibition, % at 6.6 µM | AID 1326 | 190,000 compounds, 0.067% hits | CCRF-Adr cells, JC-1 efflux, flow cytometry | P08183; in the data active = inhibition above about 40%;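 also: 0% = vehicle and 100% = reference inhibitor; higher value means more JC-1 retained so stronger ABCB1 efflux block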
# ABCB1 confirm = inhibits human ABCB1 efflux, confirmed at single point. shares compounds with ABCG2 inh. CCRF-Adr cells, JC-1 efflux, flow cytometry. inhibition, % at 6.6 µM. 270 compounds, 7% hits;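 active = inhibition of pump activity above 50%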;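 also: 0% = DMSO and 100% = nicardipine full pump inhibition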
# ABCG2 single pt = confirmation of human ABCG2 transporter inhibitors, ABCB1 counter-screen. shares compounds with ABCG2 inh. IgMXP3 cells, JC-1 efflux, flow cytometry. inhibition, % at 6.6 µM. 270 compounds, 6% hits;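 active = inhibition above 50%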;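 also: 0% = DMSO wells and 100% = nicardipine pump inhibitor wells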
# IgMXP3 autofluor = counter-screen for ABCG2 inhibitors: compound fluorescence in IgMXP3 cells | 270 compounds, 30% hits | fluorescence at 6.6 µM | shares compounds with ABCG2 inh | compound autofluorescence 488/530 nm, flow; stronger effect = higher value;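 active = fluorescence in ABCG2-expressing cells above the plate's control-well mean plus 3 SD, cut at about 15 in these data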;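 also: median cell fluorescence with compound minus that of DMSO-treated control cells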
# CCRF-Adr fluor = counter-screen for ABCB1 inhibitors: compound fluorescence in CCRF-Adr cells; shares compounds with ABCG2 inh; compound autofluorescence 488/530 nm, flow cytometry; stronger effect = higher value; fluorescence at 6.6 µM; 270 compounds, 30% hits; AID 1483;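 active = fluorescence beyond the plate control mean plus 3 SD, with a fluorescence-to-maximum score over 2, cut at about 25 in these data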
# The depositor's hits bear a star; / = no result shown; + = active, no number. Compounds with a hit are over-represented: about 2.7% of the library has one in this group of screens.
SMILES,ABCG2 inh,Redox H2O2 prof,Measles CPE,FLuc inhib CS,FLuc stim CS,ABCB1 inh,ABCB1 confirm,ABCG2 single pt,IgMXP3 autofluor,CCRF-Adr fluor
Cc1ccc2cccc(S(=O)(=O)N3CCCc4ccccc43)c2n1,5.7,0.8,/,-5.4,1.1,0.7,/,/,/,/
Cc1c(C(=O)NCc2ccc(S(N)(=O)=O)cc2)oc2ccc(Cl)cc12,3.8,0.6,/,0.5,1,0.2,/,/,/,/
O=C(NCCc1ccccn1)C(F)(F)C(F)(F)C(F)(F)C(F)(F)C(F)(F)C(F)F,8.2,-0.4,2.0,-2.6,1,0.5,/,/,/,/
O=C1Nc2ccccc2Oc2cc([N+](=O)[O-])cc(Oc3ccccc3)c21,88.8*,-0.1,10.6,-0.5,1,37.5,2.8,17.1,19.8*,59*
CCN(CC)c1ccc(/C=c2\sc3nnc(-c4ccccc4Cl)n3c2=O)cc1,77.9,3.8,22.2,6.2,0.9,59.7*,27.9,-53.6,202*,204*
O=C(c1c(F)cccc1F)N1CCC(n2nnc3cc(C(F)(F)F)ccc32)CC1,2.5,-0.8,/,-5.7,1.1,1.3,/,/,/,/
CCC(C)(C)n1nnnc1C(c1cccnc1)N1CCCC(C)C1 (configuration not stated),6.2,0.3,/,-7.7,1.1,1.5,/,/,/,/
COc1ccccc1/C=C/C(=O)Nc1cccc(C(C)=O)c1,-2.6,-0.5,/,17.0,0.8,-1.1,/,/,/,/
COc1ccc(CN2CCn3nc(C(=O)NC(C)C)cc3C2=O)cc1,0.0,-1.0,/,-6.0,1.1,41.4*,-1.5,4.3,3.41,0.71
O=C(Nc1nc(-c2ccccn2)cs1)C1CC1,1.1,0.4,16.6,3.1,1,0.1,/,/,/,/
COC(=O)c1cc(NC(=O)c2ccccc2)c(=O)oc1/C=C/Nc1ccc(Oc2ccccc2)cc1,116.4*,-0.6,/,-3.1,1,126.9*,91.4*,-34.0,207*,339*
C=CCOc1c2ccc(C(=O)NCCc3ccc(C)cc3)cc2nn1C,7.8,-4.2,16.7,-3.8,1,0.6,/,/,/,/
O=C(C1CCC(Cn2c(=S)[nH]c3ccccc3c2=O)CC1)N1CCN(c2ccccc2)CC1 (configuration not stated),/,1.7,/,/,/,/,/,/,/,/
CC1=NN(c2ccc([N+](=O)[O-])cc2)C(=O)/C1=C\N(C)C,80.4,-1.6,27.5,51.7*,0.5,6.2,9.9,38.4,-0.09,-0.59
C/C(=N\NC(=O)COc1cc(C)cc(C)c1)c1ccc(N2CCOCC2)cc1,91.7*,0.2,2.9,0.7,1,0.4,0.8,41.8,-2.19,-4.59
CC(=O)c1c(C)[nH]c(C(=O)OCC(=O)Nc2cc(Cl)ccc2[N+](=O)[O-])c1C,9.0,0.3,4.9,-0.4,1,6.2,9.1,34.1,4.51,11.7
O=C(Nc1ccc(Br)cc1F)C1CCCN(S(=O)(=O)c2cnc[nH]2)C1 (configuration not stated),0.6,-0.6,8.7,-0.5,1,0.1,/,/,/,/
COc1ccc(CCNc2cc(N3CCN(C(=O)c4ccc(C)cc4)CC3)ccc2[N+](=O)[O-])cc1OC,22.4,-0.2,8.1,-1.8,1,36.6,26.2,33.7,-1.99,-0.84
Cc1cc(/C=C(\C#N)C(=O)O)c(C)n1CC(C)C,+,-0.2,7.2,7.1,0.9,+,-2.0,-5.3,39.8*,4.41
COc1ccc(NC(=O)COC(=O)c2ccc(OCc3ccccc3Cl)c(OC)c2)c(OC)c1,13.9,0.0,5.0,0.0,1,9.1,/,/,/,/
O=[n+]1cc(-c2cccc3ccccc23)n([O-])c2c1CCC2,0.7,0.2,2.8,-3.7,1,0.2,/,/,/,/
CCN(CC)C(=O)COc1ccc(-c2ccccc2)cc1,6.4,2.1,5.3,8.8,0.9,1.0,/,/,/,/
Cc1nnc(C)n1/N=C/c1ccc2c(c1)OCCO2,2.5,-0.8,8.2,-3.5,1,0.4,/,/,/,/
CCCN1C(=O)/C(=C\C=C2\N(CC)c3ccccc3C2(C)C)SC1=S,104.0*,1.2,/,7.5,0.9,68.2*,-27.1,4.8,63*,252*
Cc1ccc(CS(=O)(=O)c2ncn[nH]2)cc1,0.0,-0.5,/,-8.5,1.1,0.0,/,/,/,/
SMILES,ABCG2 inh,Redox H2O2 prof,Measles CPE,FLuc inhib CS,FLuc stim CS,ABCB1 inh,ABCB1 confirm,ABCG2 single pt,IgMXP3 autofluor,CCRF-Adr fluor
Cc1cc(OCc2ccc(C(=O)NN=C3CCCC3)cc2)ccc1Cl,-0.3,-0.1,12.6,-4.9,1,-0.2,/,/,/,/
Cc1ccc(N=Cc2c(O)n(-c3nccs3)c(=O)c3ccccc23)cc1,73.4,0.3,2.1,-2.6,1,41.3*,4.6,36.8,-0.29,8.76
O=C1NC(CCc2ccccc2)C(=O)N1Cc1cccc2ccccc12 (configuration not stated),159.0*,0.2,12.7,-5.1,1.1,89.9*,0.5,-1.2,-0.29,-2.69
Cc1ccc(C(=O)COC(=O)CNC(=O)c2cccs2)cc1,2.0,0.2,2.5,-7.5,1.1,0.1,/,/,/,/
CCOC(=O)c1c(NC(=O)CSc2ncccn2)sc2c1CCN(Cc1ccccc1)C2,66.9,-0.1,10.2,-3.4,1,48.1*,66.5*,19.9,47.2*,109*
COCc1cc(C)nc(SCC[N+](C)(C)CC(=O)Nc2cccc(C(F)(F)F)c2)c1C#N,4.0,-0.6,/,-0.7,1,1.0,/,/,/,/
O=C(CCN1C(=O)c2ccccc2C1=O)Nc1ccc(-c2cn3ccsc3n2)cc1,1.9,-2.7,5.0,26.3,0.7,0.3,/,/,/,/
C=CCN=c1scc(C)n1/N=C/c1ccc(O)c(O)c1,0.4,-1.1,/,9.2,0.9,-0.1,/,/,/,/
O=c1oc2ccccc2cc1-c1nc2c(s1)CCCC2,54.9,-0.1,0.1,66.6*,0.3,6.7,5.5,9.8,11.5,1.96
O=c1[nH]c(-c2cccnc2)nc2sc(-c3ccccc3)cc12,5.1,-1.0,/,31.5,0.7,0.9,/,/,/,/
